Experimental data: ChEMBL document CHEMBL5058577, “EUbOPEN Chemogenomics Library 2 (Multiplex)” (2022)

System: HEK-293T
Assay: Multiplex assay against HEK293T
Assay type: toxicity, cell-based
Settings: human
In short: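 Live cells carried four stains from seeding: Hoechst33342, BioTracker Green Microtubule Cytoskeleton Dye, MitoTracker Red and Annexin V Alexa Fluor 680. They were imaged on a CQ1 microscope at 37°C and 5% CO2 after compound addition. Using CellPathfinder machine-learning gating, cells were split into Hoechst high-intensity objects or normal cells, normal cells into healthy, pyknosed or fragmented nuclei, and pyknosed cells into mitotic or apoptotic; tubulin, mitochondrial-mass and membrane-permeability phenotypes are per cents of healthy-nucleus cells.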

[1] = 12 h, 1 µM, compound concentration 1 uM, replicate 1
[2] = 12 h, 1 µM, compound concentration 1 uM, replicate 2
[3] = 12 h, 10 µM, compound concentration 10 uM, replicate 1
[4] = 12 h, 10 µM, compound concentration 10 uM, replicate 2
[5] = 24 h, 1 µM, compound concentration 1 uM, replicate 1
[6] = 24 h, 1 µM, compound concentration 1 uM, replicate 2
[7] = 24 h, 10 µM, compound concentration 10 uM, replicate 1
[8] = 24 h, 10 µM, compound concentration 10 uM, replicate 2
[9] = 48 h, 1 µM, compound concentration 1 uM, replicate 1
[10] = 48 h, 1 µM, compound concentration 1 uM, replicate 2
[11] = 48 h, 10 µM, compound concentration 10 uM, replicate 1
[12] = 48 h, 10 µM, compound concentration 10 uM, replicate 2

CCOc1c2c(c(OCC)c3ncccc13)CN(c1ccc(CS(=O)(=O)NC(=O)Cc3ccccc3OC)cc1C)C2=O
Population Apoptotic (%) [1]: 33%
Population Fragmented Nuclei (%) [1]: 3%
Population Healthy Nuclei (%) [1]: 81%
Population Hoechst High Intensity Objects (%) [1]: 6%
Population Membrane Permeable-Phenotype (%) [1]: 0%
Population Mitochondria Different-Phenotype (%) [1]: 43%
Population Mitotic Cells (%) [1]: 66%
Population Normal (%) [1]: 93%
Population Pyknosed Nuclei (%) [1]: 14%
Population Tubulin-Different-Phenotype (%) [1]: 31%
Total Cell Count [1]: 356
Population Apoptotic (%) [2]: 35%
Population Fragmented Nuclei (%) [2]: 5%
Population Healthy Nuclei (%) [2]: 82%
Population Hoechst High Intensity Objects (%) [2]: 5%
Population Mitochondria Different-Phenotype (%) [2]: 54%
Population Mitotic Cells (%) [2]: 64%
Population Normal (%) [2]: 94%
Population Pyknosed Nuclei (%) [2]: 12%
Population Tubulin-Different-Phenotype (%) [2]: 16%
Total Cell Count [2]: 355
Population Apoptotic (%) [3]: 45%
Population Fragmented Nuclei (%) [3]: 9%
Population Healthy Nuclei (%) [3]: 78%
Population Hoechst High Intensity Objects (%) [3]: 4%
Population Membrane Permeable-Phenotype (%) [3]: 0%
Population Mitochondria Different-Phenotype (%) [3]: 49%
Population Mitotic Cells (%) [3]: 54%
Population Normal (%) [3]: 95%
Population Pyknosed Nuclei (%) [3]: 12%
Population Tubulin-Different-Phenotype (%) [3]: 34%
Total Cell Count [3]: 367
Population Apoptotic (%) [4]: 53%
Population Fragmented Nuclei (%) [4]: 7%
Population Healthy Nuclei (%) [4]: 76%
Population Hoechst High Intensity Objects (%) [4]: 9%
Population Mitochondria Different-Phenotype (%) [4]: 72%
Population Mitotic Cells (%) [4]: 46%
Population Normal (%) [4]: 90%
Population Pyknosed Nuclei (%) [4]: 16%
Population Tubulin-Different-Phenotype (%) [4]: 29%
Total Cell Count [4]: 362
Population Apoptotic (%) [5]: 35%
Population Fragmented Nuclei (%) [5]: 11%
Population Healthy Nuclei (%) [5]: 73%
Population Hoechst High Intensity Objects (%) [5]: 5%
Population Membrane Permeable-Phenotype (%) [5]: 0%
Population Mitochondria Different-Phenotype (%) [5]: 28%
Population Mitotic Cells (%) [5]: 64%
Population Normal (%) [5]: 94%
Population Pyknosed Nuclei (%) [5]: 14%
Population Tubulin-Different-Phenotype (%) [5]: 20%
Total Cell Count [5]: 462
Population Apoptotic (%) [6]: 27%
Population Fragmented Nuclei (%) [6]: 5%
Population Healthy Nuclei (%) [6]: 85%
Population Hoechst High Intensity Objects (%) [6]: 3%
Population Mitochondria Different-Phenotype (%) [6]: 27%
Population Mitotic Cells (%) [6]: 72%
Population Normal (%) [6]: 96%
Population Pyknosed Nuclei (%) [6]: 8%
Population Tubulin-Different-Phenotype (%) [6]: 10%
Total Cell Count [6]: 473
Population Apoptotic (%) [7]: 18%
Population Fragmented Nuclei (%) [7]: 10%
Population Healthy Nuclei (%) [7]: 75%
Population Hoechst High Intensity Objects (%) [7]: 4%
Population Membrane Permeable-Phenotype (%) [7]: 0%
Population Mitochondria Different-Phenotype (%) [7]: 36%
Population Mitotic Cells (%) [7]: 81%
Population Normal (%) [7]: 95%
Population Pyknosed Nuclei (%) [7]: 14%
Population Tubulin-Different-Phenotype (%) [7]: 28%
Total Cell Count [7]: 446
Population Apoptotic (%) [8]: 32%
Population Fragmented Nuclei (%) [8]: 8%
Population Healthy Nuclei (%) [8]: 82%
Population Hoechst High Intensity Objects (%) [8]: 8%
Population Membrane Permeable-Phenotype (%) [8]: 1%
Population Mitochondria Different-Phenotype (%) [8]: 49%
Population Mitotic Cells (%) [8]: 67%
Population Normal (%) [8]: 91%
Population Pyknosed Nuclei (%) [8]: 9%
Population Tubulin-Different-Phenotype (%) [8]: 17%
Total Cell Count [8]: 481
Population Apoptotic (%) [9]: 29%
Population Fragmented Nuclei (%) [9]: 13%
Population Healthy Nuclei (%) [9]: 79%
Population Hoechst High Intensity Objects (%) [9]: 3%
Population Membrane Permeable-Phenotype (%) [9]: 0%
Population Mitochondria Different-Phenotype (%) [9]: 20%
Population Mitotic Cells (%) [9]: 70%
Population Normal (%) [9]: 96%
Population Pyknosed Nuclei (%) [9]: 6%
Population Tubulin-Different-Phenotype (%) [9]: 13%
Total Cell Count [9]: 822
Population Apoptotic (%) [10]: 33%
Population Fragmented Nuclei (%) [10]: 11%
Population Healthy Nuclei (%) [10]: 83%
Population Hoechst High Intensity Objects (%) [10]: 1%
Population Mitochondria Different-Phenotype (%) [10]: 14%
Population Mitotic Cells (%) [10]: 66%
Population Normal (%) [10]: 98%
Population Pyknosed Nuclei (%) [10]: 5%
Population Tubulin-Different-Phenotype (%) [10]: 7%
Total Cell Count [10]: 770
Population Apoptotic (%) [11]: 41%
Population Fragmented Nuclei (%) [11]: 13%
Population Healthy Nuclei (%) [11]: 78%
Population Hoechst High Intensity Objects (%) [11]: 4%
Population Membrane Permeable-Phenotype (%) [11]: 1%
Population Mitochondria Different-Phenotype (%) [11]: 32%
Population Mitotic Cells (%) [11]: 58%
Population Normal (%) [11]: 95%
Population Pyknosed Nuclei (%) [11]: 8%
Population Tubulin-Different-Phenotype (%) [11]: 16%
Total Cell Count [11]: 631
Population Apoptotic (%) [12]: 33%
Population Fragmented Nuclei (%) [12]: 12%
Population Healthy Nuclei (%) [12]: 81%
Population Hoechst High Intensity Objects (%) [12]: 3%
Population Membrane Permeable-Phenotype (%) [12]: 0%
Population Mitochondria Different-Phenotype (%) [12]: 22%
Population Mitotic Cells (%) [12]: 66%
Population Normal (%) [12]: 96%
Population Pyknosed Nuclei (%) [12]: 6%
Population Tubulin-Different-Phenotype (%) [12]: 11%
Total Cell Count [12]: 724
